Among all 310,000 compounds or so, about 1,100 (0.35%) were called active.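 Rule for the calls: active = fluorescence ratio B-score, a plate-corrected score, at least three library SD, with initial intensity B-score within 5 SD; inactive = the rest.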 Only a selection was taken, and actives are over-represented in it overall.

Chain of Potassium voltage-gated channel subfamily KQT member 1 (Homo sapiens) (P51787 whole entry, looked up): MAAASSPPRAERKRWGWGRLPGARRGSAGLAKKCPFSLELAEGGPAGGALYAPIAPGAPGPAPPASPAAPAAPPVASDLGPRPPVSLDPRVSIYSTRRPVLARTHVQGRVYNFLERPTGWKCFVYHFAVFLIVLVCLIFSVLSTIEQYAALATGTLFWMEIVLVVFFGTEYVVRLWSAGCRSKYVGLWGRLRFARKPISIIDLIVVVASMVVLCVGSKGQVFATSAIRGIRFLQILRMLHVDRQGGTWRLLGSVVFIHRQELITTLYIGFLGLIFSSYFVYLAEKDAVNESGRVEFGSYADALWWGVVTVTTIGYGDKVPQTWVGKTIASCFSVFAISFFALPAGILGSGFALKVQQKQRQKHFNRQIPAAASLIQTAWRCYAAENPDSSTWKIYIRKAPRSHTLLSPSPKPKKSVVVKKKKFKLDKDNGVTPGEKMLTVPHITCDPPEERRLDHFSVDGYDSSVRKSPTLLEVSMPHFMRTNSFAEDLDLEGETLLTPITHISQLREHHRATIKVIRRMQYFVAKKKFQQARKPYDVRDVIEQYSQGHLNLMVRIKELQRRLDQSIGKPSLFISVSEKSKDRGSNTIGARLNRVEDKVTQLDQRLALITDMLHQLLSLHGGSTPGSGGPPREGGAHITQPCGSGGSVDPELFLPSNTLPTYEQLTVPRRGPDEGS

The target in the test is Potassium voltage-gated channel subfamily KQT member 1 (Homo sapiens) (UniProt P51787). Put plainly: potentiators or activators of KCNQ1 channel, primary screen, cell-based, thallium flux, high-throughput (AID 2648). As to conditions: CHO-K1 KCNQ1, thallium flux FluxOR fluorescence, at 10 µM; hits give high values. A digest of the protocol:
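Test system: CHO-K1 cells stably expressing KCNQ1 / Medium: assay buffer / Also added: depolarizing K+/Tl+ stimulus, K2SO4 and Tl2SO4 each 12.5 mM in 5x stock / Incubation: 90 min dye loading and 20 min compound exposure, both at room temperature / Signal: thallium influx via FluxOR fluorescence, kinetic imaging / Evaluation: B score of baseline-normalized fluorescence ratio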
With `COc1cc(NS(=O)(=O)c2ccc3ccccc3c2)c2ncccc2c1`, the B-score is 14 (active).

As to `O=C1c2ccccc2NC(c2ccc(-c3cccc(Cl)c3)o2)N1O` (stereo not drawn), the B-score is 10 (active).

In the case of `CN(c1ccccn1)c1ncnc2[nH]ncc12`, the B-score entry is “inactive”.

On to `O=C(N/N=C/c1cccnc1)c1cc2ccccc2cc1O`, for which the B-score entry was “inactive”.

Regarding `O=c1/c(=C/c2ccc(CNS(=O)(=O)c3ccccc3)o2)sc2n1CCN=2`, the B-score entry was “inactive”.

Turning to `CCOc1ccc(N=C2NC(=O)S/C2=C\c2ccc(O)cc2)cc1`, the B-score entry was “inactive”.

As for `Oc1ccc(N=Nc2nccs2)c(O)c1`, the B-score entry is “inactive”.

On to `CCOC(=O)N1CCN(C(=O)C(C)NC(=O)c2ccco2)CC1` (stereo not drawn), for which the B-score result was “inactive”.

As for `Cc1oc2cc3oc(=O)ccc3cc2c1C`, the B-score entry is “inactive”.

Take `Cc1ccc(S(=O)(=O)N(CC(=O)NCCSC2CCCCC2)c2ccccc2F)cc1`: the B-score result was “inactive”.

`O=C(Cn1cncn1)N/N=C/c1c2ccccc2cc2ccccc12`: the B-score entry is “inactive”.

Take `COc1ccc(C(=O)NC(=S)NC2CCCCC2)cc1`: the B-score entry is “inactive”.

In the case of `CC1(C)C2CC[C@]3(C)C(CC=C4[C@@H]5C[C@@](C)(CO)CC[C@]5(C(=O)O)CC[C@]43C)[C@@]2(C)CC[C@@H]1O` (stereo partly drawn), the B-score result was “inactive”.

With `COc1cccc(NC(=S)NCc2ccccn2)c1`, the B-score result is “inactive”.

In the case of `COc1ccc(C(=O)NNC(=S)NC(=O)c2ccccc2[N+](=O)[O-])cc1`, the B-score result is “inactive”.

With `Cn1c2ccccc2c2cc(/C=C(\NC(=O)c3ccccc3)C(=O)NCC(=O)O)ccc21`, the B-score entry was “inactive”.

As for `CCCCNC(=O)c1ccc(-n2c(=S)[nH]c3ccccc3c2=O)cc1`, the B-score entry was “inactive”.

For the molecule `Cc1cc(=O)oc2c(C)c(OCC(=O)NCCN3CCOCC3)ccc12`, the B-score result was “inactive”.

As for `CCc1ccc(NC(=O)C(=O)NNC(=O)c2cccs2)cc1`, the B-score was 54 (active).

`Cc1cccc(-c2nc3ccccc3c(=O)n2NC(=O)Cc2ccc(Cl)cc2)c1`: the B-score result was “inactive”.

With `c1ccc2c(c1)OCC(CNc1ncnc3nc[nH]c13)O2` (stereo not drawn), the B-score was 8 (active).

Regarding `O=C(Nc1cccc(Cl)c1)Nc1nnc(-c2ccccc2)o1`, the B-score entry is “inactive”.

For the molecule `CCCCn1c(N)c(N(CCC(C)C)C(=O)CC2OC(=O)c3ccccc32)c(=O)[nH]c1=O` (stereo not drawn), the B-score result is “inactive”.

With `c1ccc(NCc2cccc3ccccc23)nc1`, the B-score result is “inactive”.

In the case of `CC1(C)CC[C@]2(C(=O)O)CC[C@]3(C)C(=CCC4[C@@]5(C)CC[C@H](O)C(C)(C)C5[C@H](O)C[C@]43C)[C@@H]2C1` (stereo partly drawn), the B-score is 10 (active).

As for `O=C(NC1=NCCS1)[C@H](Cc1ccccc1)N1C(=O)c2ccccc2C1=O`, the B-score entry was “inactive”.

Turning to `CN(/N=C/c1ccccc1)C(=S)c1ccccc1`, the B-score result is “inactive”.

Take `CN1CCCN(C(=O)C2CCCCC2)CC1`: the B-score entry was “inactive”.

With `S=c1[nH]c2ccccc2c2ccccc12`, the B-score was 7 (active).

For `COC(=O)Cc1cnc(NC(=O)CSc2nc(C(C)C)cc(=O)[nH]2)s1`, the B-score entry was “inactive”.

For `Cc1ccc(/C=N/NC(=O)CSc2ccccn2)o1`, the B-score result is “inactive”.

With `CCCCNC(=O)C1CCCNC1=O` (stereo not drawn), the B-score result is “inactive”.

As to `C/C(=N/NC(=S)Nc1ccccc1)c1ccc2c(c1)OCO2`, the B-score result was “inactive”.

In the case of `COc1ccc(/C=C2/S/C(=N/N=C3\CC4CCC3(C)C4(C)C)NC2=O)cc1` (stereo not drawn), the B-score is 23 (active).

Regarding `CC(C)Cc1nc(Nc2ccc(S(=O)(=O)N3CCCC3)cc2)c2nnn(Cc3ccccc3)c2n1`, the B-score result is “inactive”.

In the case of `Cc1cccc(NC(=S)NCCN(C2CCCCC2)C2CCCC2)c1`, the B-score result was “inactive”.

Regarding `CCCCNC(=O)CN1C(=O)NC(Cc2ccccc2)(Cc2ccccc2)C1=O`, the B-score result is “inactive”.

Consider `CCc1cc2c(=O)c(-c3ccon3)c(N)oc2cc1OC`, for which the B-score entry was “inactive”.

As to `COC(=O)c1sc(NC(=O)c2csc3c2CCCC3)nc1C`, the B-score entry is “inactive”.

In the case of `Oc1c(Cl)cc(Cl)c(Cl)c1Cc1c(O)c(Cl)cc(Cl)c1Cl`, the B-score is 87 (active).

`O=C(CSc1nncn1-c1cccnc1)N1CCOCC1`: the B-score result is “inactive”.

In the case of `OC(CNCc1ccc(Cl)c(Cl)c1)c1ccccc1` (stereo not drawn), the B-score entry was “inactive”.

For the molecule `CC(=O)C12CC(C)=C(C)CC1CC1C3CCC4=CC(=O)CCC4(C)C3CCC12C` (stereo not drawn), the B-score result is “inactive”.

For the molecule `Cc1cccc(-n2c(C)cc(/C=N/NC(N)=S)c2C)c1`, the B-score was 8 (active).

Turning to `CC1CCN(c2ccc(-c3ccc(NC(=O)c4ccco4)cc3)nn2)CC1`, the B-score entry is “inactive”.

For the molecule `Nc1ccc(N=Nc2ccccc2Cl)c(N)n1`, the B-score entry was “inactive”.

For `CC(=O)Nc1sc2c(c1C(c1cccc(F)c1)N1CCN(CCO)CC1)CCCC2` (stereo not drawn), the B-score entry is “inactive”.

Turning to `O=C(O)C1CCCN1S(=O)(=O)c1ccc(Br)cc1` (stereo not drawn), the B-score entry is “inactive”.

For the molecule `CCOC(=O)c1c(C)nn(-c2ncccc2NC(=O)CCC(=O)O)c1C`, the B-score entry is “inactive”.

`Cc1ccc(OCC(=O)NCCCNC(=O)c2ccco2)cc1C`: the B-score result was “inactive”.

Take `CS(=O)(=O)c1sc(C(=O)NC(=S)Nc2ccc(OC(F)(F)F)cc2)c2c1C=CCC2`: the B-score is 11 (active).

As for `Cc1ccc(C(=O)NNC(=O)C(C)Oc2ccc3ccccc3c2)o1` (stereo not drawn), the B-score entry is “inactive”.

As for `Cc1cccc(OCC(=O)NC(=S)Nc2ccccc2N2CCOCC2)c1`, the B-score entry is “inactive”.

Regarding `Cc1cccc(C(=O)NCCCN(C)CCCNC(=O)c2cccc(C)c2)c1`, the B-score result is “inactive”.

Consider `Cc1cc(C)c(C#N)c(SCC(=O)NN2CC(=O)N(c3ccccc3F)CC2=O)n1`, for which the B-score result is “inactive”.

Consider `CCOC(=O)c1c(NC(=S)Nc2ccccc2)sc2c1CCN(C)C2`, for which the B-score result was “inactive”.

`O=C(Nc1cccn(Cc2ccccc2Cl)c1=O)NC1CCCCC1`: the B-score entry is “inactive”.

As to `Cc1ccc(OS(=O)(=O)c2ccc(-c3csc(C)n3)s2)c(C)c1`, the B-score result is “inactive”.

In the case of `CC(Oc1ccc2ccccc2c1)C(=O)NNC(=S)NC(=O)c1ccco1` (stereo not drawn), the B-score is 38 (active).

Regarding `CC(C)(C)c1ccc(Cn2nnc3c(=O)[nH]c(C4CCCN(C(=O)c5ccco5)C4)nc32)cc1` (stereo not drawn), the B-score entry was “inactive”.

On to `O=C1NC(c2cccc(Cl)c2)Nc2ccccc21` (stereo not drawn), for which the B-score entry was “inactive”.

As for `CCCc1ccc(OCC(=O)NNC(=S)NC(=O)c2ccco2)cc1`, the B-score is 10 (active).

On to `Cc1cccc(NC(=O)NC(=S)NC(=O)c2ccccc2)c1`, for which the B-score entry is “inactive”.

On to `Cc1cccc2sc(N(CCCN(C)C)C(=O)CCS(=O)(=O)c3ccccc3)nc12`, for which the B-score was 30 (active).

As for `O=C(Nc1ccc(F)c([N+](=O)[O-])c1)C1CCCO1` (stereo not drawn), the B-score result is “inactive”.

On to `Cc1cccc(C(=O)N2CCN(S(=O)(=O)N3CCCCC3)CC2)c1`, for which the B-score entry was “inactive”.

Regarding `CC(C)(C)C1CCc2c(sc3nc(SCC(N)=O)nc(N)c23)C1` (stereo not drawn), the B-score entry is “inactive”.

Regarding `CC(=O)Nc1ccc(S(=O)(=O)N2CCC(C(=O)NC3CC3)CC2)cc1`, the B-score entry is “inactive”.
